Laboratory results: ChEMBL document CHEMBL3351895, “Cytotoxicity of synthesized 1,4-naphthoquinone analogues on selected human cancer cell lines” (Bioorg Med Chem, 2014)

Legend:
[1] = Cytotoxicity against human SNO cells assessed as cell survival after 48 hrs by XTT assay
MCF7 = assay: Cytotoxicity against human MCF7 cells assessed as cell survival after 48 hrs by XTT assay; settings: MCF7, 48 h
HeLa = assay: Cytotoxicity against human HeLa cells assessed as cell survival after 48 hrs by XTT assay
DU-145 = assay: Cytotoxicity against human DU145 cells assessed as cell survival after 48 hrs by XTT assay; settings: DU-145, 48 h
PBMC = assay: Cytotoxicity against human PBMC assessed as cell survival after 24 hrs by fluorescence assay
[2] = Cell cycle arrest in human U937 cells assessed as accumulation at subG1 phase at 2 ug/ml after 24 hrs by propidium iodide staining-based flow cytometric analysis (reference value: 15.1%); format: functional; settings: U-937
Summary of the method: (§1)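 U937 cells in complete RPMI 1640 (10% FBS, 25 mM HEPES, 2 mM glutamine) seeded at 2 × 10^6 cells/ml in flasks, recovered 24 h, then treated with compounds in DMSO (2 µg/ml). Cisplatin (10 µM) served as positive control and DMSO as negative control. Cells were harvested at 24 or 48 h and stained with propidium iodide. Phase percentages were gated on singlet cells by flow cytometry. Three independent experiments.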

[3] = Cell cycle arrest in human U937 cells assessed as accumulation at G0/G1 phase at 2 ug/ml after 24 hrs by propidium iodide staining-based flow cytometric analysis (reference value: 41.7%); format: functional; settings: U-937
Summary of the method: as §1

[4] = Cell cycle arrest in human U937 cells assessed as accumulation at S phase at 2 ug/ml after 24 hrs by propidium iodide staining-based flow cytometric analysis (reference value: 30.7%); format: functional; settings: U-937
Summary of the method: as §1

[5] = Cell cycle arrest in human U937 cells assessed as accumulation at G2/M phase at 2 ug/ml after 24 hrs by propidium iodide staining-based flow cytometric analysis (reference value: 12.5%); format: functional; settings: U-937
Summary of the method: as §1

[6] = Cell cycle arrest in human U937 cells assessed as accumulation at subG1 phase at 2 ug/ml after 48 hrs by propidium iodide staining-based flow cytometric analysis (reference value: 1.1%); format: functional; settings: U-937
Summary of the method: as §1

[7] = Cell cycle arrest in human U937 cells assessed as accumulation at G0/G1 phase at 2 ug/ml after 48 hrs by propidium iodide staining-based flow cytometric analysis (reference value: 54.6%); format: functional; settings: U-937
Summary of the method: as §1

[8] = Cell cycle arrest in human U937 cells assessed as accumulation at S phase at 2 ug/ml after 48 hrs by propidium iodide staining-based flow cytometric analysis (reference value: 25.7%); format: functional; settings: U-937
Summary of the method: as §1

[9] = Cell cycle arrest in human U937 cells assessed as accumulation at G2/M phase at 2 ug/ml after 48 hrs by propidium iodide staining-based flow cytometric analysis (reference value: 16.6%); format: functional; settings: U-937
Summary of the method: as §1

U-937 [10] = assay: Induction of apoptosis in human U937 cells assessed as caspase 3/7 activation at 2 ug/ml after 24 hrs by fluorescence reader relative to control; format: functional
Summary of the method: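 U937 cells (2 × 10^6/ml, 24 h recovery) were exposed for 24 h to compounds in DMSO (2 µg/ml), with cisplatin 10 µM and DMSO controls. Cells were pelleted and resuspended in RPMI, at least 2 × 10^5 cells per well. (DEVD)2 substrate was added and cells incubated 2 h at 37 °C, 5% CO2, resuspended every 20 min. Fluorescence was read at 544/590 and 544/620 nm.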

U-937 [11] = assay: Cytotoxicity against human U937 cells assessed as cell survival after 24 hrs by XTT assay; format: functional, cell-based
U-937 [12] = assay: Induction of apoptosis in human U937 cells assessed as necrotic cells at 2 ug/ml after 24 hrs by annexin V-FITC/propidium iodide staining-based flow cytometry (reference value: 24.7%); format: functional
U-937 [13] = assay: Induction of apoptosis in human U937 cells assessed as late apoptotic cells at 2 ug/ml after 24 hrs by annexin V-FITC/propidium iodide staining-based flow cytometry (reference value: 3%); format: functional
U-937 [14] = assay: Induction of apoptosis in human U937 cells assessed as early apoptotic cells at 2 ug/ml after 24 hrs by annexin V-FITC/propidium iodide staining-based flow cytometry (reference value: 6.3%); format: functional
U-937 [15] = assay: Induction of apoptosis in human U937 cells assessed as viable cells at 2 ug/ml after 24 hrs by annexin V-FITC/propidium iodide staining-based flow cytometry (reference value: 66%); format: functional; settings: U-937, 24 h, read-out: Activity
U-937 [16] = assay: Induction of apoptosis in human U937 cells assessed as necrotic cells at 2 ug/ml after 48 hrs by annexin V-FITC/propidium iodide staining-based flow cytometry (reference value: 1.4%); format: functional
U-937 [17] = assay: Induction of apoptosis in human U937 cells assessed as late apoptotic cells at 2 ug/ml after 48 hrs by annexin V-FITC/propidium iodide staining-based flow cytometry (reference value: 11.7%); format: functional
U-937 [18] = assay: Induction of apoptosis in human U937 cells assessed as early apoptotic cells at 2 ug/ml after 48 hrs by annexin V-FITC/propidium iodide staining-based flow cytometry (reference value: 5.7%); format: functional
U-937 [19] = assay: Induction of apoptosis in human U937 cells assessed as viable cells at 2 ug/ml after 48 hrs by annexin V-FITC/propidium iodide staining-based flow cytometry (reference value: 81.3%); format: functional; settings: U-937, 48 h, read-out: Activity

SMILES | IC50 [1] [µM] | IC50 (MCF7) [µM] | IC50 (HeLa) [µM] | IC50 (DU-145) [µM] | IC50 (PBMC) [µM] | Activity [2] [%] | Activity [3] [%] | Activity [4] [%] | Activity [5] [%] | Activity [6] [%] | Activity [7] [%] | Activity [8] [%] | Activity [9] [%] | Activity (U-937 [10]) [%] | Activity (U-937 [11]) | Activity (U-937 [12]) [%] | Activity (U-937 [13]) [%] | Activity (U-937 [14]) [%] | viability at 2 µg/mL (U-937 [15]) [%] | Activity (U-937 [16]) [%] | other results
CC(=O)Oc1cc(OC(C)=O)c2c(OC(C)=O)cc(C)c(Cl)c2c1OC(C)=O | 56.9 | 51.1 | 52.9 | 59.6 | – | – | – | – | – | – | – | – | – | – | – | – | – | – | – | – | –
COc1c(C)cc(Cl)c2c1C(=O)C=CC2=O | 44.9 | 16.2 | 41.5 | 36.5 | – | – | – | – | – | – | – | – | – | – | – | – | – | – | – | – | –
Cc1cc(O)c2c(c1)C(=O)C=CC2=O [RAMENTACEONE] | 81.4 | 27.2 | 66.6 | 11.9 | 18.4 | – | – | – | – | – | – | – | – | – | – | – | – | – | – | – | –
CC(=O)Oc1cc(C)cc2c1C(=O)C=CC2=O | 28.1 | 14.7 | 17.2 | 24.1 | – | – | – | – | – | – | – | – | – | – | – | – | – | – | – | – | –
Cc1cc(O)c2c(c1)C(=O)C(O)=CC2=O | 23.2 | 14.6 | 5.3 | 6.8 | 54 | 3 | 53.4 | 27.3 | 15.5 | 10.6 | 65.1 | 16.1 | 7.3 | 7.39 | – | – | – | – | – | – | –
Cc1cc(O)c2c(c1Cl)C(=O)C=CC2=O | 17.2 | 15.7 | 13.5 | 29.5 | – | 17.1 | 60.9 | 16.2 | 5.4 | 53.5 | 30.2 | 10.5 | 5.4 | – | Not toxic | – | – | – | – | – | –
Cc1cc(O)c2c(c1Br)C(=O)C=CC2=O | 14.9 | 15.5 | 11.3 | 46.3 | – | 14.8 | 63.3 | 16.8 | 4.6 | 13 | 53 | 28.8 | 17.7 | – | Not toxic | 67.1 | 7 | 10 | 15.9 | 53.8 | Activity (U-937 [17]): 39%; Activity (U-937 [18]): 3.4%; viability at 2 µg/mL (U-937 [19]): 3.8%
Cc1ccc2c(c1O)C(=O)C=CC2=O | 19 | 15.3 | 16.4 | 15.4 | – | 33.8 | 43 | 14.2 | 8.6 | 15 | 62.9 | 14.6 | 7 | -5.14 | – | 28.3 | 31.4 | 24.8 | 15.5 | 30.3 | Activity (U-937 [17]): 43.2%; Activity (U-937 [18]): 6.4%; viability at 2 µg/mL (U-937 [19]): 20.1%
CCOc1c(C)cc(Cl)c2c1C(=O)C=CC2=O | 37.3 | 32.2 | 33.2 | 26.2 | – | – | – | – | – | – | – | – | – | – | – | – | – | – | – | – | –
Cc1cc(O)c2c(c1F)C(=O)C=CC2=O | 18.9 | 20.3 | 10.2 | 15.4 | 189 | 8.2 | 69.2 | 17.4 | 4.7 | 11.8 | 64.8 | 15.9 | 6.9 | -5.21 | Not toxic | 61.1 | 34.2 | 10.2 | 4.5 | 53.9 | Activity (U-937 [17]): 42.6%; Activity (U-937 [18]): 1%; viability at 2 µg/mL (U-937 [19]): 1.6%
